Measurements of several laboratories.
Compare with care: the assays were run in different laboratories. ≈ marks a conversion by molar mass, not a printed value.
Organism: Bacillus subtilis

O=C(O)c1cn(C2CC2)c2cc(N3CCNCC3)c(F)cc2c1=O  MBC (microbial killing): 0.019 µg/mL (≈ 0.0573 µM)
CCCCCCCCCCCCCCCc1cc(O)cc(O)c1  IC50 (microbial growth): 26.7 µM
CCC1C(=NOCc2cc(-c3ccc(Cl)cc3)no2)CC(c2ccccc2)OC1c1ccccc1 (stereo not shown)  MIC (microbial growth, broth dilution; MTCC121; 24 h): 12.5 µg/mL (≈ 25.7 µM)
CC1(C)S[C@@H]2[C@H](NC(=O)[C@H](N)c3ccccc3)C(=O)N2[C@H]1C(=O)O  inhibition zone (microbial growth, well diffusion; ATCC6633; 60000 µg/mL): 31 mm
CC(C)CCCCCCCCCCCCc1cc(O)cc(O)c1  IC50 (microbial growth): 54.6 µM
CCCCCCCCCCCC(=O)OC[C@H]1O[C@@H](n2cc(C)c(=O)[nH]c2=O)C[C@@H]1OC(=O)c1ccc(C(C)(C)C)cc1  MBC (microbial killing, broth dilution): 16 µg/mL (≈ 27.4 µM)
CCCCCCCCCCCCCCCC(=O)NS(=O)(=O)Oc1ccc(OC)cc1  MIC (microbial growth; ATCC23857): 3.12 µg/mL (≈ 7.06 µM)
Cc1c(NN=C(C#N)C2=NC(=O)CS2)c(=O)n(-c2ccccc2)n1C  MBC (microbial killing, broth dilution): 2 µg/mL (≈ 5.64 µM)
CCCCCCCCCCCC(=O)NP(=O)(O)O  MIC (microbial growth; ATCC23857): > 200 µg/mL
CCCCCCCCCCCC(=O)OC[C@H]1O[C@@H](n2cc(C)c(=O)[nH]c2=O)C[C@@H]1O  MBC (microbial killing, broth dilution): 16 µg/mL (≈ 37.7 µM)
CCCCCCCCCCCCCCCC(=O)CP(=O)(O)O  MIC (microbial growth; ATCC23857): 25 µg/mL (≈ 74.8 µM)
CC1C(=NOCc2cc(-c3ccc(Cl)cc3)no2)CC(c2ccccc2)OC1c1ccccc1 (stereo not shown)  MIC (microbial growth, broth dilution; MTCC121; 24 h): 12.5 µg/mL (≈ 26.4 µM)
CCC(CCCCCCCCCCc1cc(O)cc(O)c1)C(C)C (stereo not shown)  IC50 (microbial growth): 3.44 µM
CCCCCCCC/C=C\CCCCCCCC(=O)C(F)(F)P(=O)(O)O  MIC (microbial growth; ATCC23857): > 200 µg/mL
CC(C)CCCCCCCCCCCCCCCc1cc(O)cc(O)c1  IC50 (microbial growth): 14.5 µM
O=C(CCCCC1CCCCC1)NP(=O)(O)O  MIC (microbial growth; ATCC23857): > 200 µg/mL
